# Key:
# L1210 [1] = experiment: Tested for in vivo weight change against murine L1210 leukemia at the dose of 5.0 mg/kg per injection in experiment 2; format: functional, organism-based; conditions: Mus musculus
# Outline: (§1)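 Leukemia life-span assays used CD2F1 (Balb/c × DBA/2F1) mice weighing 18–22 g. Cells were inoculated IP on day 0, and compounds in 0.9% saline were given IP, dosed by average cage weight. Weight change is the difference in mean group weight between the last and first treatment days.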
# L1210 [2] = experiment: Tested for in vivo weight change against murine L1210 leukemia at the dose of 6.0 mg/kg per injection in experiment 1; format: functional, organism-based; conditions: Mus musculus; outline: as §1
# L1210 [3] = experiment: Tested for the ratio of number of survivors / total number after 60 days at the dose of 5.0 mg/kg per injection against murine leukemia L1210 experiment 2; format: functional, organism-based; conditions: Mus musculus
# Outline: (§2)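 CD2F1 (Balb/c × DBA/2F1) mice, 18–22 g, randomized and inoculated IP with counted leukemia cells on day 0, then re-randomized. Three IP treatments, dissolved in 0.9% saline and dosed on average cage weight, with dose in mg/kg per injection across a full toxic-to-ineffective range. Median life span and %T/C were recorded. Survivors at 60 days were counted as cured and excluded from %T/C.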
# L1210 [4] = experiment: Tested for median life span against solid tumor L1210 Pt-resistant leukemia at 10 mg/kg per injection in experiment 2; format: functional, organism-based; conditions: Mus musculus
# Outline: (§3)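 CD2F1 mice weighing 18–22 g were inoculated IP with leukemia cells on day 0. Compounds in 0.9% saline were given IP in three injections, dosed by average cage weight, over a dose range from toxic to ineffective. Median life span was recorded, with cause of death assessed at necropsy and 60-day survivors counted as cured.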
# L1210 [5] = experiment: Tested for median life span against solid tumor L1210 Pt-resistant leukemia at 4.0 mg/kg per injection in experiment 1; format: functional, organism-based; conditions: Mus musculus; outline: as §3
# L1210 [6] = experiment: Tested for median life span against solid tumor L1210 Pt-resistant leukemia at 6.0 mg/kg per injection; format: functional, organism-based; conditions: Mus musculus; outline: as §3
# L1210 [7] = experiment: Tested for in vivo weight change against murine L1210 Pt-resistant leukemia at the dose of 6.0 mg/kg per injection; format: functional, organism-based; conditions: Mus musculus; outline: as §1
# L1210 [8] = experiment: Tested for median life span against solid tumor L1210 leukemia at 6.0 mg/kg per injection in experiment 1; format: functional, organism-based; conditions: Mus musculus; outline: as §3
# L1210 [9] = experiment: Tested for the ratio of treated and control against solid tumor murine L1210 Pt-resistant leukemia 10 mg/kg per injection in experiment 2; T/C; format: functional, organism-based; conditions: Mus musculus
# Outline: (§4)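 Murine leukemia life span assay in CD2F1 (Balb/c × DBA/2F1) mice, 18–22 g, randomized, with IP tumor cell inoculation on day 0. Depending on the model, the inoculum was 1 × 10^4 cells with IP dosing on days 3, 7 and 11, or 1 × 10^6 cells with IP dosing on days 1, 5 and 9. Drug was given in 0.9% saline, mg/kg per injection, by average cage weight. Read-outs were median day of death and %T/C. Mice alive 60 days after treatment counted as cured and were excluded.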
# L1210 [10] = experiment: Tested for the ratio of treated and control against solid tumor murine L1210 Pt-resistant leukemia 5.0 mg/kg per injection in experiment 2; T/C; format: functional, organism-based; conditions: Mus musculus; outline: as §4
# L1210 [11] = experiment: Tested for the ratio of treated and control against solid tumor murine L1210 Pt-resistant leukemia 6.0 mg/kg per injection; T/C; format: functional, organism-based; conditions: Mus musculus; outline: as §4
# L1210 [12] = experiment: Tested for the ratio of treated and control against solid tumor murine L1210 leukemia 10 mg/kg per injection in experiment 2; T/C; format: functional, organism-based; conditions: Mus musculus; outline: as §4
# Mus musculus [13] = experiment: Tested for the ratio of number of survivors / total number after 60 days at the dose of 5.0 mg/kg per injection against murine leukemia P388; format: functional, organism-based; outline: as §2
# Mus musculus [14] = experiment: Tested for in vivo weight change against murine B16 melanoma at the dose of 9.0 mg/kg per injection; format: functional, organism-based
# Outline: (§5)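 B6C3F1 (C57BL/6 × C3HF1) mice weighing 18–22 g received trocar tumor fragments SC on day 0. Compounds in 0.9% saline were given IP on a three-injection schedule, dosed by average cage weight. Weight change is the maximum treatment-related weight loss during the growth-delay assay.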
# Mus musculus [15] = experiment: Tested for in vivo weight change against murine P388 Pt-resistant leukemia at the dose of 5.0 mg/kg per injection; format: functional, organism-based; outline: as §1
# Mus musculus [16] = experiment: Tested for in vivo weight change against murine P388 leukemia at the dose of 10 mg/kg per injection; format: functional, organism-based; outline: as §1
# P388 = experiment: Tested for in vivo weight change against murine P388 leukemia at the dose of 5.0 mg/kg per injection; format: functional, organism-based; conditions: Mus musculus; outline: as §1
# [17] = tested on: M5076 sarcoma (Mus musculus); experiment: Tested for the ratio of treated and control tumor to reach 750 mg against murine solid tumor M5076 sarcoma 4.0 mg/kg per injection
# L1210 [18] = experiment: Tested for the ratio of number of survivors / total number after 60 days at the dose of 1.6 mg/kg per injection against murine L1210 Pt-resistant leukemia in experiment 2; format: functional, organism-based; conditions: Mus musculus; outline: as §2
# L1210 [19] = experiment: Tested for the ratio of number of survivors / total number after 60 days at the dose of 1.6 mg/kg per injection against murine leukemia L1210 experiment 2; format: functional, organism-based; conditions: Mus musculus; outline: as §2
# L1210 [20] = experiment: Tested for the ratio of number of survivors / total number after 60 days at the dose of 2.5 mg/kg per injection against murine leukemia L1210 experiment 2; format: functional, organism-based; conditions: Mus musculus; outline: as §2
# L1210 [21] = experiment: Tested for in vivo weight change against murine L1210 Pt-resistant leukemia at the dose of 3.0 mg/kg per injection in experiment 1; format: functional, organism-based; conditions: Mus musculus; outline: as §1
# L1210 [22] = experiment: Tested for in vivo weight change against murine L1210 leukemia at the dose of 2.5 mg/kg per injection in experiment 2; format: functional, organism-based; conditions: Mus musculus; outline: as §1
# L1210 [23] = experiment: Tested for in vivo weight change against murine L1210 leukemia at the dose of 3.0 mg/kg per injection in experiment 1; format: functional, organism-based; conditions: Mus musculus; outline: as §1
# L1210 [24] = experiment: Tested for median life span against solid tumor L1210 leukemia at 3.0 mg/kg per injection in experiment 1; format: functional, organism-based; conditions: Mus musculus; outline: as §3
# L1210 [25] = experiment: Tested for the ratio of treated and control against solid tumor murine L1210 Pt-resistant leukemia 1.5 mg/kg per injection in experiment 1; T/C; format: functional, organism-based; conditions: Mus musculus; outline: as §4
# L1210 [26] = experiment: Tested for the ratio of treated and control against solid tumor murine L1210 Pt-resistant leukemia 1.6 mg/kg per injection in experiment 2; T/C; format: functional, organism-based; conditions: Mus musculus; outline: as §4
# L1210 [27] = experiment: Tested for the ratio of treated and control against solid tumor murine L1210 Pt-resistant leukemia 3.0 mg/kg per injection in experiment 1;T/C; format: functional, organism-based; conditions: Mus musculus; outline: as §4
# L1210 [28] = experiment: Tested for the ratio of treated and control against solid tumor murine L1210 leukemia 1.5 mg/kg per injection in experiment 1; T/C; format: functional, organism-based; conditions: Mus musculus; outline: as §4
# L1210 [29] = experiment: Tested for the ratio of treated and control against solid tumor murine L1210 leukemia 1.6 mg/kg per injection in experiment 2; T/C; format: functional, organism-based; conditions: Mus musculus; outline: as §4
# L1210 [30] = experiment: Tested for the ratio of number of survivors / total number after 60 days at the dose of 1.5 mg/kg per injection against murine leukemia L1210 experiment 1; format: functional, organism-based; conditions: Mus musculus; outline: as §2
# Mus musculus [31] = experiment: Tested for in vivo weight change against murine B16 melanoma at the dose of 4.0 mg/kg per injection; format: functional, organism-based; outline: as §5
# Mus musculus [32] = experiment: Tested for in vivo weight change against murine M5076 sarcoma at the dose of 4.0 mg/kg per injection; format: functional, organism-based; outline: as §5
# Mus musculus [33] = experiment: Tested for the ratio of number of survivors / total number after 60 days at the dose of 3.7 mg/kg per injection against murine leukemia P388 experiment 2; format: functional, organism-based; outline: as §2
# Mus musculus [34] = experiment: Tested for the ratio of treated and control against solid tumor murine P388 Pt-resistant leukemia 3.7 mg/kg per injection; T/C; format: functional, organism-based; outline: as §4
# Mus musculus [35] = experiment: Tested for the ratio of treated and control against solid tumor murine P388 leukemia 2.3 mg/kg per injection in experiment 2; T/C; format: functional, organism-based; outline: as §4
substance,measurement,setting,value
CISPLATIN,Weight change,L1210 [1],0.5 g
same,Weight change,L1210 [2],-1.9 g
same,Survivors,L1210 [3],0
same,MLS,L1210 [4],12.4 days
same,MLS,L1210 [5],11.1 days
same,MLS,L1210 [6],12 days
same,Weight change,L1210 [7],-3.7 g
same,MLS,L1210 [8],18.5 days
same,Ratio,L1210 [9],120%
same,Ratio,L1210 [10],107%
same,Ratio,L1210 [11],118%
same,Ratio,L1210 [12],199%
same,Survivors,Mus musculus [13],0
same,Weight change,Mus musculus [14],-4.5 g
same,Weight change,Mus musculus [15],1 g
same,Weight change,Mus musculus [16],-5.5 g
same,Weight change,P388,0.2 g
same,T-C,[17],15.9 days
"[Pt(cis-1,4-dach)CL2]",60-day survivors,L1210 [18],1
same,60-day survivors,L1210 [19],0
same,60-day survivors,L1210 [20],1
same,Weight change,L1210 [21],-4.3 g
same,Weight change,L1210 [22],-1.9 g
same,Weight change,L1210 [23],-4.8 g
same,MLS,L1210 [24],21.5 days
same,Ratio,L1210 [25],154%
same,Ratio,L1210 [26],146%
same,Ratio,L1210 [27],167%
same,Ratio,L1210 [28],217%
same,Ratio,L1210 [29],229%
same,60-day survivors,L1210 [30],0
same,Weight change,Mus musculus [31],-2.6 g
same,Weight change,Mus musculus [32],-5.5 g
same,Survivors,Mus musculus [33],0
same,T/C,Mus musculus [34],177%
same,T/C,Mus musculus [35],225%

# Reference: ChEMBL document CHEMBL1127616, “Synthesis, structural characterization, and antitumor properties of a novel class of large-ring platinum(II) chelate complexes incorporating the cis-1,4-diaminocyclohexane ligand in a unique locked boat conformation” (J Med Chem, 1994)
